# Assay outcomes as filed in PubChem BioAssay.
# GRK2 inh: inhibitors of human GRK2 displacing RNA aptamer; P25098; bead flow cytometry, FAM-aptamer displacement from GRK2; inhibition of aptamer binding, % at 10 µM; 330,000 compounds, 0.59% hits; AID 488847;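 active = inhibition of aptamer binding above 40%, roughly 3 SD of noise, on plates passing a quality check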;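 also: median bead fluorescence of bound FAM aptamer so fluorescent compounds give negative values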
# Target sequence (P25098 whole entry, looked up): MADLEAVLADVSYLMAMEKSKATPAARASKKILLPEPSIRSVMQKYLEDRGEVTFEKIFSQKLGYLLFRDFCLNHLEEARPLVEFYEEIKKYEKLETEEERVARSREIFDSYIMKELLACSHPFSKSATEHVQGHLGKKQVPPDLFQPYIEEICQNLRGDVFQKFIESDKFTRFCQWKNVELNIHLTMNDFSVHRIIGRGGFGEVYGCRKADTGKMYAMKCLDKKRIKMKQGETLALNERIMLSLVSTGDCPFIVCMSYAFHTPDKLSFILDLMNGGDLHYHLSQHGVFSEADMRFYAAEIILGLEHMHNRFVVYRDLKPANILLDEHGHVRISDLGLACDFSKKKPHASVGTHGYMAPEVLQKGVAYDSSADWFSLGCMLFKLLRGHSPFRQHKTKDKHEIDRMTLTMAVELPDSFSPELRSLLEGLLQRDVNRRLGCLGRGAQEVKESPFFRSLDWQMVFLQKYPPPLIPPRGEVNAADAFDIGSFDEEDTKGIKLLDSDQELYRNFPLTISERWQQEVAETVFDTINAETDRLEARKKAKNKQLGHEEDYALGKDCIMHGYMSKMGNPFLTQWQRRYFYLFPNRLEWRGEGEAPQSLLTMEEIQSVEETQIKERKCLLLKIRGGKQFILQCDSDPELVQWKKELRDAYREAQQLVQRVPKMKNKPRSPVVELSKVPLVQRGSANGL
# EBV gp42 block: inhibitors of Epstein-Barr virus glycoprotein 42; Q1HVG2; Fluorescence polarization binding assay, mP read-out; inhibition, % (tested at 21.74 µM); 220,000 compounds, 0.42% hits; AID 1085; in the data active = inhibition above about 50%
# T cell modulator: T cell immune modulators affecting CD8 T cell-vesicle binding; 2C CD8+ T cell-vesicle binding, flow cytometry; active compounds read low; response (vesicle binding), % at 7 µM; 330,000 compounds, 0.068% hits;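 active = response, share of CD8 T cells binding vesicles, and their 90th percentile fluorescence all below set limits, cut at about 80% in these data, passing the limit was not always enough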;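 also: values below 100% mean blocked vesicle binding to the CD8+ T cells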
#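 Also added: QL9-peptide-loaded Drosophila micro-vesicles bearing Ld, ICAM-1 and B7-1; Test system: purified 2C TCR transgenic mouse naive CD8+ T cells; Measured by: cytometric PE anti-B7-1 and Alexa647 anti-CD8 signals after 1% paraformaldehyde fixation; Timing: binding step 1.5 h, 37 °C, antibody labelling 20 min, ice.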
# LANA DNA inh: blocks KSHV LANA C-terminal domain binding to DNA | 340,000 compounds, 0.078% hits | MBP-C-LANA/FAM-LBS DNA binding, fluorescence polarization | inhibition, % at 9 µM;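 active = highest replicate inhibition at or above 60% at 9 µM, even if other replicates fall short; inactive = all replicates below 60% inhibition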
# MEX-5 binding: C. elegans MEX-5 TCR-2 RNA binding activity. Q9XUB2. 300,000 compounds, 0.38% hits. MEX-5/FITC-TCR2 RNA binding, fluorescence polarization; active compounds read low. activity score (negative = inhibition of binding), % at 10 µM;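 active = inhibition past about -25% in most replicates, and total fluorescence under double the plate's negative control median, limit read from the data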
# Keap1-Nrf2 PPI: Keap1-Nrf2 (human) interaction inhibition; inhibition, % at 9.4 µM; AID 504523; 340,000 compounds, 0.15% hits; Keap1 Kelch-Nrf2 peptide fluorescence polarization, 1536-well; in the data active = inhibition above about 12%;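 also: human Keap1 Kelch domain with fluorescein labeled Nrf2 9mer peptide probe; higher means more block of Keap1 binding to Nrf2 peptide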
# GRK2 inh confirm: human GRK2 inhibition confirmation, cherry pick 1; bead-bound GRK2, FAM-aptamer displacement, flow cytometry; AID 504451; aptamer displacement, % at 10 µM; shares compounds with GRK2 inh; 2,000 compounds, 4% hits;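 active = aptamer displacement above 40%, near three times the noise of non-fluorescent compounds, on plates passing quality checks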;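 also: negative values mostly reflect intrinsic compound fluorescence rather than true enhancement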
# Aptamer quench 1: counter-screen for GRK2 aptamer inhibitors: fluorescent aptamer quenchers; 110 tested, under 10 active; fluorescence change (kMESF span), kMESF (no concentration beside the values); shares compounds with GRK2 inh; Fluorescent RNA aptamer beads, quenching, flow cytometry; active compounds read high; AID 504521;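 active = compounds whose bead fluorescence drops by more than 37 kMESF across the dose range, marking them as dye quenchers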
# Aptamer quench SP: counter-screen for GRK2 aptamer inhibitors: fluorescent aptamer quenchers. shares compounds with GRK2 inh. Carboxyfluorescein RNA aptamer on beads, flow cytometry quenching; active compounds read low. fluorescence response (% of DMSO), % at 10 µM. 2,000 tested, under 10 active. AID 504580;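 active = compounds that quench the bead-bound fluorescent RNA probe, cutting fluorescence to under half of the solvent control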;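 also: counterscreen run without GRK2 so only probe quenching by compound is measured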
# GRK2 CP2: confirmation of human GRK2 inhibitors binding RNA aptamer site; shares compounds with GRK2 inh; bead-bound GRK2, FAM-aptamer displacement, flow cytometry; inhibition of aptamer binding, % at 10 µM; 360 tested, under 10 active;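 active = inhibition of aptamer binding above 40%, about triple the noise seen with nonglowing compounds, on plates passing quality control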;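 also: negative values mostly come from compounds that fluoresce themselves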
# FAM quench SP: counter-screen for GRK2 binding hits: quenchers of fluorescent RNA aptamer. shares compounds with GRK2 inh. carboxyfluorescein RNA aptamer beads, flow cytometry quenching; active compounds read low. fluorescence response vs DMSO, % at 10 µM. 360 tested, under 10 active. AID 588494;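 active = response vs DMSO under 50%, meaning signal dropped by over half, treated as fluorescence quencher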;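 also: labelled aptamer on streptavidin beads without GRK2 as a quench counter-screen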
# A number is an active result; . = inactive; / = no result given. This is a sample that favours compounds with a hit; in the whole collection about 1.3% have one here.
SMILES,GRK2 inh,EBV gp42 block,T cell modulator,LANA DNA inh,MEX-5 binding,Keap1-Nrf2 PPI,GRK2 inh confirm,Aptamer quench SP,others
O=C(CNC(=O)c1ccc(Cl)cc1Cl)OCC(=O)c1ccc2c(c1)OCCO2,.,.,.,.,.,.,/,/,
CCc1ccc(NC(=O)/C(C#N)=C/c2ccncc2)cc1,.,/,.,.,.,.,/,/,
O=c1c2ccccc2nnn1Cc1ccc2ccccc2c1,.,.,.,.,.,.,/,/,
O=C(CCNC(=O)c1ccc(Cl)cc1)Nc1ncccc1O,77.0,/,.,.,.,.,/,/,GRK2 CP2=.;FAM quench SP=.
O=C(CC(Cc1ccccc1)C(=O)O)Nc1ccc(Cl)c(Cl)c1 (stereo unspecified),99,/,.,.,.,.,.,.,
O=C(Nc1ccc(F)cc1)c1cc2cc(Cl)ccc2[nH]1,58,/,.,.,.,.,/,/,GRK2 CP2=.;FAM quench SP=.
COc1cc(C(N)=O)cc(Br)c1OCc1ccccc1,100,.,.,.,.,.,/,/,GRK2 CP2=.;FAM quench SP=.
COCCNC(=O)c1c[nH]c2ccc(S(=O)(=O)N3CCc4ccccc43)cc2c1=O,.,.,.,.,.,.,/,/,
COc1ccccc1NC(=S)N1C2CCC1CC(NC(=O)NC13CC4CC(CC(C4)C1)C3)C2 (stereo unspecified),46,.,.,.,.,.,.,.,
CCN(CC(=O)Nc1c(F)cccc1F)C(=O)/C=C/c1ccc2ccccc2n1,94,/,.,.,.,.,.,.,
C=CCNc1nc(Nc2ccc(OC)cc2)nc(OC)n1,.,.,.,.,.,.,/,/,
NC(=O)CC(NC(=O)Cc1ccc(Cl)cc1)c1ccc(NCCCN2CCCC2=O)c([N+](=O)[O-])c1 (stereo unspecified),.,/,.,.,.,.,/,/,
CCNc1nc(NCC)n2c(SCC(=O)Nc3ccccc3)nnc2n1,.,.,.,.,.,.,/,/,GRK2 CP2=.;FAM quench SP=.
C=C(C)C(=O)Nc1cccc(C2=NOC3(C2)C[C@@H](C(N)=O)N(C(=O)CCCCC)C3)c1 (stereo partly specified),98,.,.,.,.,.,90,.,Aptamer quench 1=.
COc1ccc(CNC(=O)C2(CC3CC(c4ccccc4)=NO3)CCN(C(=O)OC(C)(C)C)CC2)cc1 (stereo unspecified),.,/,.,.,.,.,/,/,
O=C(O)c1ccc(N2C(=O)c3cccc4c(C(=O)O)ccc(c34)C2=O)cc1,70,.,.,.,.,.,.,.,
O=[N+]([O-])c1ccc(N2CCN(c3cccc(Cl)c3)CC2)nc1,.,/,.,.,.,.,.,.,
O=Cc1ccc(Oc2nc(Cl)ncc2F)cc1,.,/,.,.,.,.,.,.,
Cc1ccccc1NS(=O)(=O)c1ccc(C(=O)NNC(=O)c2ccccc2O)cc1,.,/,.,.,.,.,/,/,
Cc1cccc(N=C2NC(=O)S/C2=C\c2ccco2)c1,.,.,.,.,.,.,/,/,
CCNc1nc(NCC)n2c(SCC(=O)Nc3ccc(C)c(C)c3)nnc2n1,78.0,/,.,.,.,.,56.6,.,Aptamer quench 1=.
CC(c1nc2ccccc2c(=O)[nH]1)N1CCN(C)CC1 (stereo unspecified),.,.,.,.,.,.,/,/,GRK2 CP2=.;FAM quench SP=.
O=C(Nc1ccccc1N1CCOCC1)c1cc(=O)[nH]c2ccccc12,82,/,.,.,/,.,.,.,
c1coc(-c2nnc(-c3ccco3)nn2)c1,88,/,.,.,-59,.,.,.,
COc1cccc(C2(O)CCN(C(=O)c3cccs3)CC2)c1,.,.,.,.,.,.,/,/,
SMILES,GRK2 inh,EBV gp42 block,T cell modulator,LANA DNA inh,MEX-5 binding,Keap1-Nrf2 PPI,GRK2 inh confirm,Aptamer quench SP,others
Cc1cc(F)ccc1NC(=O)c1cc(S(=O)(=O)N2CCc3ccccc32)cn1C,73,/,.,.,.,.,.,.,
CCOC(=O)Cn1c(=NC(=O)C(C)(C)C)sc2cc([N+](=O)[O-])ccc21,52,.,.,.,.,.,/,/,GRK2 CP2=.;FAM quench SP=.
Cc1ccc(NC(=O)CN(C)c2ccc(S(=O)(=O)N3CCCC3)cn2)cc1,67,.,.,.,.,.,.,.,
Cc1nnc(Nc2ccc(C(=O)NCCO)cc2)c2ccccc12,49.0,.,.,.,.,.,.,.,
CC(C)C(=O)N1CCC(n2nccc2NC(=O)CCc2ccccc2)CC1,.,/,.,.,.,.,/,/,
COc1ccc(-n2cc(CNCc3cccnc3)c(-c3cccc(F)c3)n2)cc1,.,.,.,.,.,.,/,/,
C=CCSC1=C(C#N)C(c2ccccc2OC)CC(=O)N1 (stereo unspecified),.,.,.,.,.,.,/,/,
CSc1c(CC(=O)Nc2ccccc2C(F)(F)F)n(Cc2ccccc2)c2ccccc12,100,.,.,.,.,.,/,/,GRK2 CP2=.;FAM quench SP=.
Cc1sc2nc(CN(Cc3ccccc3)C(=O)NC3CCCCC3)[nH]c(=O)c2c1C,.,/,.,.,.,.,.,.,
CCN(CCCNC(=O)Cn1ncc2c([nH]c3ccc(C)cc32)c1=O)c1cccc(C)c1,.,/,.,.,.,.,.,.,
O=C(CSc1nncs1)NC(=O)Nc1ccc2c(c1)OCCO2,.,.,.,.,.,.,/,/,
COc1cc2oc3cc(C#Cc4ccc(N)cc4)ccc3c(=O)c2cc1OC,70,/,.,.,.,.,.,.,
CC1(C(=O)N2CC3(CC(c4cccc(NC(=O)CC(c5ccccc5)c5ccccc5)c4)=NO3)C[C@@H]2C(N)=O)CC1 (stereo partly specified),.,.,.,.,.,.,/,/,GRK2 CP2=.;FAM quench SP=.
CCOc1ccccc1NC(=S)N1C2CCC1CC(NC(=O)NC13CC4CC(CC(C4)C1)C3)C2 (stereo unspecified),.,.,.,.,.,.,/,/,
CC1=NN(C(N)=S)C(=O)C1N=Nc1c(C)cc(C)cc1C (stereo unspecified),.,.,.,.,.,.,/,/,
CC(=O)N1CCN(c2ccccc2NC(=O)c2ccco2)CC1,.,/,.,.,.,.,/,/,
CC(=O)Nc1cccc(-n2nnc(SCC(=O)Nc3ccc(F)c(Cl)c3)n2)c1,86,.,.,.,.,.,.,.,
O=c1c2cc([N+](=O)[O-])ccc2nc2n1CCCC2,64,/,.,.,.,.,.,.,
Cc1ccc2c(N)c(C)ccc2c1,.,.,.,.,.,.,/,/,
O=C(Nc1ccc(Cl)cn1)c1ccc(-c2cc(Cl)ccc2Cl)o1,42,.,.,.,.,.,/,/,GRK2 CP2=.;FAM quench SP=.
CCOc1ccc(NC(=O)CN(C)c2ccc(S(=O)(=O)N3CCOCC3)cn2)cc1OCC,.,.,.,.,.,.,/,/,
